This is an account of results in ChEMBL document CHEMBL1122206, “Use of adenine nucleotide derivatives to assess the potential of exo-active-site-directed reagents as species- or isozyme-specific enzyme inactivators. 5. Interactions of adenosine 5'-triphosphate derivatives with rat pyruvate kinases, Escherichia coli thymidine kinase, and yeast and rat …” (1982).

The nature of assay [1]: Tested for the velocity of 2.8 mM compound relative to that of 2.8 mM MgATP in the assay. Put shortly: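 E. coli TK substrate test. 0.5 h after adding inhibitor, the mixture was diluted to 2.8 mM derivative in thymidine assay medium without ATP and with 1.42 mM MnCl2. Incubated 15 min at 37 °C, in the linear range. [14C]TMP formed was compared with that from 2.8 mM ATP under the same conditions.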

Assay [2] has as its target T1, Hexokinase-2 (Rattus norvegicus) (UniProt P27881).
T1 sequence (whole entry): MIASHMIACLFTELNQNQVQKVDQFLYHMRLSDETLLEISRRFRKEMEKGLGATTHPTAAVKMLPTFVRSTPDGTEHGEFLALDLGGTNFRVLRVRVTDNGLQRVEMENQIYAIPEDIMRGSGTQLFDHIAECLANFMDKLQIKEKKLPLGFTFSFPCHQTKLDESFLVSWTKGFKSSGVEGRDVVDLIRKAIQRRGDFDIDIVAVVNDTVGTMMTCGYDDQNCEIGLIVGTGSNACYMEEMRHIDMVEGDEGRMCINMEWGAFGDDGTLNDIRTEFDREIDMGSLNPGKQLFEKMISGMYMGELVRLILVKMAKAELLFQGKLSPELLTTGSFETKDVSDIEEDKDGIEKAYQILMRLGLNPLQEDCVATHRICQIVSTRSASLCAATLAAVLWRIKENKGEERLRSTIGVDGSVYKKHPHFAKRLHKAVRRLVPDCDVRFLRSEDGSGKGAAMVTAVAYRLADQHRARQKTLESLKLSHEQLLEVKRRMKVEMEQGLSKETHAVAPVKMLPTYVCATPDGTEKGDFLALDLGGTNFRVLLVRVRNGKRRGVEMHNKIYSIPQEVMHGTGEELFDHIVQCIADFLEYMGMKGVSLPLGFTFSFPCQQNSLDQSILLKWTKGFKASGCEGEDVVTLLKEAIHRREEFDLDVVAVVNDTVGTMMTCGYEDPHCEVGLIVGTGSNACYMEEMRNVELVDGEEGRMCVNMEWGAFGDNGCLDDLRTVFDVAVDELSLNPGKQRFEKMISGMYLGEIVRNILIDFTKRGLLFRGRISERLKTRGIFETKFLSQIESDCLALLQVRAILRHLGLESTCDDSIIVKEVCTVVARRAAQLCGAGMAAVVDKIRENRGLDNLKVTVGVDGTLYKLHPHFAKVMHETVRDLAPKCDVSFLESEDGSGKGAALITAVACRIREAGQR
Briefly: Time dependent inhibition of hexokinase 2 activity after 6 h, at 5 mM compound.

The target of assay [3] is T2, Hexokinase-3 (Rattus norvegicus) (UniProt P27926).
T2 sequence (whole entry): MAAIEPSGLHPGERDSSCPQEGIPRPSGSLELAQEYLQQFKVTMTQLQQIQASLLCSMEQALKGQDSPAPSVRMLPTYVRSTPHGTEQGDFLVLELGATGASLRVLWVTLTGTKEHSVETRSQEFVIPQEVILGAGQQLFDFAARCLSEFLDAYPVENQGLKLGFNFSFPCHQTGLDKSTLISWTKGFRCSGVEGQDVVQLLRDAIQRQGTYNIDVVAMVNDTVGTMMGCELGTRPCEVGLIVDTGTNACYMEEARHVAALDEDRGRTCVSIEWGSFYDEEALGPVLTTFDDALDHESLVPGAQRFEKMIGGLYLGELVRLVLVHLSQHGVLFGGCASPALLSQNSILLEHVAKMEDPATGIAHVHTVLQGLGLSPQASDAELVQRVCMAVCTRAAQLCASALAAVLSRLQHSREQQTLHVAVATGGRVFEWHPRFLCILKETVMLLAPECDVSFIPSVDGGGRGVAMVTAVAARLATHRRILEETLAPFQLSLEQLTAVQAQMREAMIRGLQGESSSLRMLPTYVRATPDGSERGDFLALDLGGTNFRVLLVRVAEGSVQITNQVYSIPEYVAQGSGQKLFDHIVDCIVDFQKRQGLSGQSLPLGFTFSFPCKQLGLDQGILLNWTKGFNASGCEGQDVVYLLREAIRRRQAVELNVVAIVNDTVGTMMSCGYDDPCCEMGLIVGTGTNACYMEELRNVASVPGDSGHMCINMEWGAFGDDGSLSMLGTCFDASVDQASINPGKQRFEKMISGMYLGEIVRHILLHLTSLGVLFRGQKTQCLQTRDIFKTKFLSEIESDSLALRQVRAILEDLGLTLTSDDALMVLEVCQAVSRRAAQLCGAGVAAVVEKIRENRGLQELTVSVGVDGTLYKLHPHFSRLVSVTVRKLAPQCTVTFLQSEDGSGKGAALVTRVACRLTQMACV
As to the kind of experiment: Time dependent inhibition of Hexokinase type III activity after 6 h, at 22 degrees celsius, at 5 mM.

The target of assay [4] is T3, Hexokinase-1 (Rattus norvegicus) (UniProt P05708).
T3 sequence (whole entry): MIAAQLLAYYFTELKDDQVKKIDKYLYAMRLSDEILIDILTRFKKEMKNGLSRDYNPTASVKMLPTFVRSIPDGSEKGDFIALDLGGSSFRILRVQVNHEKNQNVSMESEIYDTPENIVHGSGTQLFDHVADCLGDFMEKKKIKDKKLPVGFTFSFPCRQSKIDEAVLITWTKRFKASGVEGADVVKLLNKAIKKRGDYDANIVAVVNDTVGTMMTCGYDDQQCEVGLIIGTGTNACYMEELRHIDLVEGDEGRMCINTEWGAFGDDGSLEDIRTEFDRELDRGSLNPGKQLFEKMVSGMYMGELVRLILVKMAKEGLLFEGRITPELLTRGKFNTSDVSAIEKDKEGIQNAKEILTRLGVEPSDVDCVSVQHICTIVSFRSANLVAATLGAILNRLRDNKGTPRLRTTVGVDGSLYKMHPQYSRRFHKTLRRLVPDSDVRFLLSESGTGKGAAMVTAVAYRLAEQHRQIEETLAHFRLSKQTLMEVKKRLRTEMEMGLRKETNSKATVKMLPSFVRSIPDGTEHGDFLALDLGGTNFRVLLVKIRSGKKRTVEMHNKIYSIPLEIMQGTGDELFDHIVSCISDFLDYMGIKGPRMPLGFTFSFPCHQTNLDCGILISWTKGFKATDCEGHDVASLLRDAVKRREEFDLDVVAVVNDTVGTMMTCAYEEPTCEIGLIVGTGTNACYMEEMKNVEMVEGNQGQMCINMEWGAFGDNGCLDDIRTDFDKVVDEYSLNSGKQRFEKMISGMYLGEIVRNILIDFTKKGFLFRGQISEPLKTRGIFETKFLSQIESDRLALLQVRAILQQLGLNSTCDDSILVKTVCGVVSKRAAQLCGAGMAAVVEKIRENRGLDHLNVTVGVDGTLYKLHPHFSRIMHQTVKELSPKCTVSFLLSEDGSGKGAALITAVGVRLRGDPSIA
As to the kind of experiment: Time dependent inhibition of Hexokinase type I activity after 6 h, at 22 degrees celsius, at 5 mM compound.

Assay [5] concerns the target Thymidine kinase (Escherichia coli) (UniProt P23331). As to the kind of experiment: Compound was tested for the initial inhibition of thymidine kinase by 1.4 mM compound in the presence of 5.7 mM ATP.
In assay [6] the test system is Saccharomyces cerevisiae. As to the kind of experiment: Time dependent inhibition of hexokinase activity after 6 hr, at 22 degrees celsius, with 5 mM ATP derivative in yeast.
Assay [7] addresses Thymidine kinase (Escherichia coli) (UniProt P23331). Briefly: Compound was tested for the loss of thymidine kinase activity from Escherichia coli after 6 hr at 0 degrees C at 10 mM.
The target of assay [8] is T1, Hexokinase-2 (Rattus norvegicus). As to the kind of experiment: Substrate activity against Rat hexokinase II as 1:1 Mg complex at 5.0 mM. The essentials:
(§1)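 Hexokinase activity read at 22 °C as A340 change, coupled to glucose-6-phosphate dehydrogenase, in 0.05 M Tris-HCl pH 7.6 with 6.6 mM MgCl2, 10 mM α-D-glucose and 0.93 mM NADP. Donor was 5.0 mM MgATP derivative (1:1 Mg complex) in place of ATP. Yeast HK was isoelectric-focused. Rat HK I and III came from electrofocused liver extract, HK II from dialysed muscle extract.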

Assay [9] has as its target T3, Hexokinase-1 (Rattus norvegicus). As to the kind of experiment: Substrate activity for rat hexokinase I as 1:1 Mg complex at 5.0 mM. The essentials:
as §1

Assay [10] deals with T2, Hexokinase-3 (Rattus norvegicus). As to the kind of experiment: Substrate activity for rat hexokinase III as 1:1 Mg complex at 5.0 mM. Put shortly: as §1
In assay [11] the test system is Saccharomyces cerevisiae. As to the kind of experiment: Substrate activity against yeast hexokinase as 1:1 Mg complexes at 5.0 mM. The essentials: as §1
Assay [12] addresses Thymidine kinase (Escherichia coli) (UniProt P23331). Briefly: Compound was tested for the initial inhibition of thymidine kinase by 1.4 mM compound in the presence of 5.7 mM ATP in Escherichia coli.
The target is the same in assay [13]. As to the kind of experiment: Compound was tested for the lose of thymidine kinase activity after 6 hr, at 0 degrees celsius, with 10 mM ATP derivative. values were expressed in percent.

Thymidine kinase (Escherichia coli), sequence (P23331 whole entry, looked up): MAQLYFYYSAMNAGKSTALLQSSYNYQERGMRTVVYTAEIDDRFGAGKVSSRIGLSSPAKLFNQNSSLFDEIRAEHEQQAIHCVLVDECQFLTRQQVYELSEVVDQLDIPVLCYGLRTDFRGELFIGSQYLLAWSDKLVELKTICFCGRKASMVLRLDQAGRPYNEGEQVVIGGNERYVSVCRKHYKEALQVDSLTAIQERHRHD

Compound `CN(CCCN(C)C(=O)CCCCNc1ncnc2c1ncn2[C@@H]1O[C@H](COP(=O)(O)OP(=O)(O)OP(=O)(O)O)[C@@H](O)[C@H]1O)C(=O)CCCCNC(=O)CI` returned a Velocity in assay [1] greater than 34%. Moreover, the inhibition (as a rule, the relative decrease from the control value, in per cent) came to 0% in assay [2]; 0% in assay [3]; 0% in assay [4]; 5% in assay [5]; 0% in the assay with Saccharomyces cerevisiae [6]; 51% in assay [7].
As to `O=C(CI)NCCCCCC(=O)NCCCNc1ncnc2c1ncn2[C@@H]1O[C@H](COP(=O)(O)OP(=O)(O)OP(=O)(O)O)[C@@H](O)[C@H]1O`, the Relative velocity was found to be 0.57 in assay [8], 0.79 in assay [9], 1.04 in assay [10] and 1.06 in the assay with Saccharomyces cerevisiae [11]. Moreover, the Velocity in assay [1] was greater than 39%. The inhibition in [3] worked out at 0%; in [4], 0%; in assay [5] it was 13%; in the assay on Saccharomyces cerevisiae [6] it was 0%; in assay [7], 74%.
In the case of `O=C(CI)NCCCCCCC(=O)NCCCNc1ncnc2c1ncn2[C@@H]1O[C@H](COP(=O)(O)OP(=O)(O)OP(=O)(O)O)[C@@H](O)[C@H]1O`, the Velocity in assay [1] was greater than 25%. The inhibition in [2] turned out to be 0%; in assay [4], 0%; in assay [5] it was 28%; in the assay on Saccharomyces cerevisiae [6], 0%; in assay [7], 58%.
Take `CN(CCCN(C)C(=O)CCCNc1ncnc2c1ncn2[C@@H]1O[C@H](COP(=O)(O)OP(=O)(O)OP(=O)(O)O)[C@@H](O)[C@H]1O)C(=O)CCCNC(=O)CI`: the Relative velocity in assay [8] is 0.43; in assay [9] it was 0.63; in assay [10], 1.02; with Saccharomyces cerevisiae [11] it was 0.94. The Velocity in assay [1] is greater than 14%. Also, the inhibition in assay [2] amounted to 0%; in assay [3] it was 0%; in [4], 0%; with Saccharomyces cerevisiae [6], 0%; in [12] it was 8%; in assay [13], 44%.
The compound `CN(CCCCN(C)C(=O)CCCNc1ncnc2c1ncn2[C@@H]1O[C@H](COP(=O)(O)OP(=O)(O)OP(=O)(O)O)[C@@H](O)[C@H]1O)C(=O)CCCNC(=O)CI` returned a Velocity in assay [1] of 14%. For the same compound, the inhibition was 0% in [2]; 0% in assay [3]; 0% in [4]; 12% in assay [5]; 0% in the assay on Saccharomyces cerevisiae [6]; 0% in [7].
`CN(CCCCN(C)C(=O)CCCCNc1ncnc2c1ncn2[C@@H]1O[C@H](COP(=O)(O)OP(=O)(O)OP(=O)(O)O)[C@@H](O)[C@H]1O)C(=O)CCCCNC(=O)CI`: the Velocity in assay [1] turned out to be 34%. Also, the inhibition in [2] was 0%; in assay [3], 0%; in [4], 0%; in [5], 9%; with Saccharomyces cerevisiae [6] it was 0%; in assay [7] it was 0%.
For the compound `O=C(CI)NCCCCC(=O)NCCCCCCNc1ncnc2c1ncn2[C@@H]1O[C@H](COP(=O)(O)OP(=O)(O)OP(=O)(O)O)[C@@H](O)[C@H]1O`, the Velocity in assay [1] stood at 39%. Also, the inhibition was 0% in assay [2]; 0% in assay [3]; 0% in assay [4]; 12% in assay [5]; 0% in the assay with Saccharomyces cerevisiae [6]; 0% in [7].
As to `CN(CCCCN(C)c1ncnc2c1ncn2[C@@H]1O[C@H](COP(=O)(O)OP(=O)(O)OP(=O)(O)O)[C@@H](O)[C@H]1O)C(=O)CCCNC(=O)CI`, the Relative velocity was 0.35 in assay [8], 0.88 in assay [9], 0.93 in assay [10] and 1.2 in the assay on Saccharomyces cerevisiae [11]. In [1], this compound came in with a Velocity greater than 33%. Moreover, the inhibition in assay [2] was found to be 0%; in assay [3], 0%; in assay [4] it was 0%; in the assay on Saccharomyces cerevisiae [6] it was 0%; in assay [12], 0%; in assay [13] it was 60%.
